# Laboratory results published in ChEMBL document CHEMBL1155452, “Oncocin (VDKPPYLPRPRPPRRIYNR-NH2): a novel antibacterial peptide optimized against gram-negative human pathogens” (J Med Chem, 2010).
# Key:
# [1] = tested on: Pseudomonas aeruginosa; test: Antimicrobial activity against Pseudomonas aeruginosa 60811001 after 20 hrs by broth microdilution method; assay type: functional; conditions: Pseudomonas aeruginosa, 60811001, 20 h
# Summary of the method: (§1)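 Pathogenic strains grown overnight on Columbia agar, colonies suspended in 0.9% saline to OD 0.1, diluted 1:300 in 1% TSB; final (1-2) × 10^5 cfu/well. Peptides 2-fold serially diluted in 1% TSB from 128 μg/mL, typically to 0.5 μg/mL. Incubated 37 °C, absorbance at 595 nm after 20 ± 2 h, in triplicate; MIC = lowest concentration with absorbance not exceeding medium only.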
# [2] = tested on: Escherichia coli; test: Antimicrobial activity against Escherichia coli 70430001 after 20 hrs by broth microdilution method; assay type: functional; conditions: Escherichia coli, 70430001, 20 h
# Summary of the method: (§2)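 Pathogens grown overnight on Columbia agar. Colonies suspended in 0.9% saline to OD 0.1, diluted 1:300 in 1% TSB, final (1-2) × 10^5 cfu/well. Peptides 2-fold serially diluted in 1% TSB from 128 to typically 0.5 μg/mL. Incubation at 37 °C; A595 read after 20 ± 2 h. MIC is the lowest concentration with absorbance not above medium only. Triplicate.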
# [3] = tested on: Pseudomonas aeruginosa; test: Antimicrobial activity against Pseudomonas aeruginosa 60909001 after 20 hrs by broth microdilution method; assay type: functional; conditions: Pseudomonas aeruginosa, 60909001, 20 h; summary of the method: as §1
# [4] = tested on: Acinetobacter baumannii; test: Antimicrobial activity against Acinetobacter baumannii ICB 9250 after 20 hrs by broth microdilution method; assay type: functional; conditions: ICB 9250, 20 h; summary of the method: as §2
# [5] = tested on: Stenotrophomonas; test: Antimicrobial activity against Stenotrophomonas ICB 7789 after 20 hrs by broth microdilution method; assay type: functional; conditions: ICB 7789, 20 h; summary of the method: as §2
# [6] = tested on: Enterobacter cloacae; test: Antimicrobial activity against Enterobacter cloacae Ha089 after 20 hrs by broth microdilution method; assay type: functional; conditions: Ha089, 20 h; summary of the method: as §2
# [7] = tested on: Proteus vulgaris; test: Antimicrobial activity against Proteus vulgaris ICB 9095 after 20 hrs by broth microdilution method; assay type: functional; conditions: ICB 9095, 20 h; summary of the method: as §2
# [8] = tested on: Escherichia coli; test: Antimicrobial activity against Escherichia coli 455/7 after 20 hrs by broth microdilution method; assay type: functional; conditions: 455/7, 20 h; summary of the method: as §2
# [9] = tested on: Escherichia coli; test: Antimicrobial activity against Escherichia coli 205024 after 20 hrs by broth microdilution method; assay type: functional; conditions: Escherichia coli, 205024, 20 h; summary of the method: as §2
# [10] = tested on: Klebsiella pneumoniae; test: Antimicrobial activity against Klebsiella pneumoniae ATCC 12657 after 20 hrs by broth microdilution method; assay type: functional; conditions: ATCC 12657, 20 h; summary of the method: as §2
# [11] = Stability in 100% mouse serum assessed as half life at 75 ug/ml by MALDI-TOF-MS analysis; assay type: ADME, cell-free
# Summary of the method: (§3)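 Peptide at 75 μg/mL final in pooled mouse serum (undiluted or 25% v:v aqueous), 37 °C. Triplicate aliquots taken at 0, 30, 60, 120 and 240 min and precipitated with 3% TCA on ice for 10 min. Supernatant neutralized with NaOH and analysed by RP-HPLC on C18 with TFA-containing gradient. Amounts expressed relative to 0 min; metabolites identified by MALDI-TOF-MS.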
# [12] = tested on: Pseudomonas aeruginosa; test: Antimicrobial activity against Pseudomonas aeruginosa 61118003 after 20 hrs by broth microdilution method; assay type: functional; conditions: Pseudomonas aeruginosa, 61118003, 20 h; summary of the method: as §1
# [13] = tested on: Klebsiella pneumoniae; test: Antimicrobial activity against Klebsiella pneumoniae 8085 after 20 hrs by broth microdilution method; assay type: functional; conditions: Klebsiella pneumoniae, 8085, 20 h; summary of the method: as §2
# [14] = tested on: Serum; test: Stability in 25% mouse serum assessed as peptide-13 level at 75 ug/ml after 2 hrs by MALDI-TOF-MS analysis; assay type: ADME, cell-free; summary of the method: as §3
# [15] = tested on: Escherichia coli; test: Antimicrobial activity against Escherichia coli 8474 after 20 hrs by broth microdilution method; assay type: functional; conditions: Escherichia coli, 8474, 20 h; summary of the method: as §2
# [16] = tested on: Acinetobacter baumannii; test: Antimicrobial activity against Acinetobacter baumannii ICB 14067 after 20 hrs by broth microdilution method; assay type: functional; conditions: ICB 14067, 20 h; summary of the method: as §2
# [17] = tested on: Enterobacter cloacae; test: Antimicrobial activity against Enterobacter cloacae 34654 after 20 hrs by broth microdilution method; assay type: functional; conditions: Enterobacter cloacae, 34654, 20 h; summary of the method: as §2
# [18] = tested on: Proteus vulgaris; test: Antimicrobial activity against Proteus vulgaris ICB 9081 after 20 hrs by broth microdilution method; assay type: functional; conditions: ICB 9081, 20 h; summary of the method: as §2
# [19] = tested on: Serum; test: Stability in 25% mouse serum assessed as peptide-13 level at 75 ug/ml after 30 mins by MALDI-TOF-MS analysis; assay type: ADME, cell-free; conditions: 0.5 h; summary of the method: as §3
# [20] = tested on: Escherichia coli; test: Antimicrobial activity against Escherichia coli 70502001 after 20 hrs by broth microdilution method; assay type: functional; conditions: Escherichia coli, 70502001, 20 h; summary of the method: as §2
# [21] = tested on: Escherichia coli; test: Antibacterial activity against Escherichia coli BL21 AI after 20 hrs by broth microdilution assay; assay type: functional
# Summary of the method: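 Nutrient-broth overnight cultures diluted in 1% TSB; E. coli BL21AI 7.5 × 10^5 cells/well, M. luteus ATCC 10240 2 × 10^6 cells/well. Peptides serially 2-fold diluted in 1% TSB from 128 to typically 0.5 μg/mL. Incubation at 37 °C; A595 read after 20 ± 2 h. MIC is the lowest concentration with absorbance not above medium only. Triplicate.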
substance,measurement,setting,value
H-VDKPPYLPRPRPPRRIYNR-NH2 [ONCOCIN],MIC,[1],2 µg/mL
same,MIC,[2],1 µg/mL
same,MIC,[3],2 µg/mL
same,MIC,[4],0.5 µg/mL
same,MIC,[5],32 µg/mL
same,MIC,[6],0.125 µg/mL
same,MIC,[7],4 µg/mL
same,MIC,[8],0.5 µg/mL
same,MIC,[9],4 µg/mL
same,MIC,[10],0.5 µg/mL
same,half-life at 75 ug/ml,[11],20 min
same,MIC,[12],2 µg/mL
same,MIC,[13],0.5 µg/mL
same,Activity,[14],20%
same,MIC,[15],0.5 µg/mL
same,MIC,[16],1 µg/mL
same,MIC,[17],0.25 µg/mL
same,MIC,[18],4 µg/mL
same,Activity,[19],10%
same,MIC,[20],1 µg/mL
same,MIC,[21],4 µg/mL
